From publication PMC6064589 (Diabetes Therapy, 2018)
Read-outs that look alike come from different tables or passages of the source. Blank lines part the entries; values can stand above or below the molecule they belong to.

Key:
healthy subjects [1] = format: in vivo, human
In short: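 Healthy subjects randomised to once-weekly s.c. test peptide or placebo, escalated every 4 weeks (0.25, 0.5, 1.0, 1.5 mg) over 16 weeks. Supine continuous 12-lead Holter (Mason-Likar) ECGs at steady state of each level: pre-dose and 12, 18, 24, 25, 26, 27, 30, 36, 42, 48 h. QT/RR measured semi-automatically, lead II. QTcI=QT/RR^β (subject-specific β); QTcL, QTcF, QTcB. Placebo-subtracted baseline-adjusted means, two-sided 90% CIs.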

healthy subjects [2] = experiment: Other ECG assessments; format: in vivo, human
In short: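 ECGs come from the same Holter recordings: 11 time points, pre-dose to 48 h after last dose at 0.5, 1.0 and 1.5 mg. HR, PR and QRS use the same model. Outlier cut-offs: HR <50 or >100 bpm; PR >220 ms and/or >25% change from baseline; QRS >110 ms and/or >25% change. A cardiologist read one random ECG per time point for T/U wave abnormalities.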

[3] = Pharmacokinetics of semaglutide at steady state of each dose level; format: in vivo, human; details: doses 0.25-1.5 mg at steady state
healthy subjects [4] = experiment: Safety and tolerability; format: in vivo, human
In short: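 Healthy subjects received s.c. test peptide or placebo once weekly for 16 weeks, escalating 0.25→0.5→1.0→1.5 mg every 4 weeks, with 5–7-week follow-up. Some injections were given on-site, the rest self-administered. Recorded: adverse events, hypoglycaemic events, anti-drug antibodies at follow-up, haematology, biochemistry, urinalysis, calcitonin, vital signs, ECG, physical examination, body weight and fasting plasma glucose changes from baseline.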

[5] = phase 3 trials; cited from earlier work
[6] = test system: dipeptidyl peptidase-4 (DPP-4); details: due to substitution at position 8; cited from earlier work
healthy subjects [7] = details: cited from earlier work
healthy subjects [8] = format: in vivo, human; details: single oral 400 mg dose, N = 76
In short: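 Placebo-arm subjects received single oral 400 mg positive control or matching placebo in nested crossover, before (baseline) and after (week 15) placebo treatment. […] Supine Holter ECGs pre-dose and 1, 2, 3, 6, 12, 18, 24 h. QTcI analysed by ANOVA (treatment, period, subject fixed; pre-dose QTcI covariate). 3 and 6 h confirmatory with 95% CI; other times with 90% CI.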

[9] = 1.5 mg at steady state, 0-48 h after dosing
[10] = s.c. once weekly, escalated 0.25 to 1.5 mg over 16 weeks, N = 83

Upper limits of all 11 two-sided 90% CIs for the mean ΔΔQTcI (healthy subjects [1]; 0.5 mg at steady state, 0-48 h after dosing): < 10 ms
Upper limits of all 11 two-sided 90% CIs for the mean ΔΔQTcI (healthy subjects [1]; 1.0 mg at steady state, 0-48 h after dosing): < 10 ms
Maximum upper limit of the two-sided 90% CI for the time-matched ΔΔQTcI (healthy subjects [1]; [9]): 0.3 ms
Upper limits of the 11 two-sided 90% CIs of ΔΔQTcI (healthy subjects [1]; [9]): < 10 ms
Increase in AUC0−48h and Cmax with increasing dose [3]: consistent with dose proportionality
Molecule: CC[C@H](C)[C@H](NC(=O)[C@H](Cc1ccccc1)NC(=O)[C@H](CCC(=O)O)NC(=O)[C@H](CCCCNC(=O)COCCOCCNC(=O)COCCOCCNC(=O)CC[C@H](NC(=O)CCCCCCCCCCCCCCCCC(=O)O)C(=O)O)NC(=O)[C@H](C)NC(=O)[C@H](C)NC(=O)[C@H](CCC(N)=O)NC(=O)CNC(=O)[C@H](CCC(=O)O)NC(=O)[C@H](CC(C)C)NC(=O)[C@H](Cc1ccc(O)cc1)NC(=O)[C@H](CO)NC(=O)[C@H](CO)NC(=O)[C@@H](NC(=O)[C@H](CC(=O)O)NC(=O)[C@H](CO)NC(=O)[C@@H](NC(=O)[C@H](Cc1ccccc1)NC(=O)[C@@H](NC(=O)CNC(=O)[C@H](CCC(=O)O)NC(=O)C(C)(C)NC(=O)[C@@H](N)Cc1cnc[nH]1)[C@@H](C)O)[C@@H](C)O)C(C)C)C(=O)N[C@@H](C)C(=O)N[C@@H](Cc1c[nH]c2ccccc12)C(=O)N[C@@H](CC(C)C)C(=O)N[C@H](C(=O)N[C@@H](CCCNC(=N)N)C(=O)NCC(=O)N[C@@H](CCCNC(=N)N)C(=O)NCC(=O)O)C(C)C [semaglutide]
Prolongation of the uncorrected QT interval, QTcL or QTcF (healthy subjects [1]; doses of 0.5, 1.0 and 1.5 mg at steady state): No prolongation was observed
QTcB, upper limits of the 90% CIs (healthy subjects [1]; for at least one time point at all dose levels): > 10 ms
Increased PR interval of > 25% above baseline (healthy subjects [2]; 0.5 mg group): none
Increased PR interval of > 25% above baseline (healthy subjects [2]; 1.0 and 1.5 mg treatment groups): five
Second-degree or higher-grade atrioventricular block (healthy subjects [2]; all ECGs evaluated by the cardiologist): no observations of a second-degree atrioventricular block or higher-grade atrioventricular blocks
Changes in QRS complex duration of > 25% above baseline (healthy subjects [2]; any of the treatment arms): No changes
Subjects with T wave abnormalities (healthy subjects [2]; doses 0.5 or 1.0 mg, female subjects, all of no clinical relevance): three
U wave abnormalities (healthy subjects [2]; either group): no U wave abnormalities were observed
Diastolic BP change from baseline to last dose (healthy subjects [4]; 16-week treatment, mean ± SD): 5 ± 8 mmHg
HR change from baseline to last dose (vital signs) (healthy subjects [4]; 16-week treatment, mean ± SD): 10 ± 9 bpm
Development of anti-semaglutide antibodies (healthy subjects [4]; at follow-up): no subjects developed anti-semaglutide antibodies
Severe hypoglycemic episodes (healthy subjects [4]; in vivo): No severe hypoglycemic episodes were reported
Events leading to withdrawal, percentage of subjects (healthy subjects [4]; [10]): 2.4%
Gastrointestinal disorders (predominantly nausea, vomiting and diarrhea), subjects (healthy subjects [4]; [10]): 56.6%
Metabolism and nutrition disorders (predominantly decreased appetite), subjects (healthy subjects [4]; [10]): 51.8%
Mean increases in HR with semaglutide versus placebo [5]: up to 3 bpm
Susceptibility to degradation by dipeptidyl peptidase-4 (DPP-4) [6]: less susceptible to degradation

Molecule: albiglutide
PR interval prolongation (healthy subjects [7]): A PR interval prolongation has also been observed
Prolongation of the QTcI interval or QTc by other correction methods (healthy subjects [7]; healthy subjects): neither albiglutide administered once weekly nor liraglutide administered once daily have been observed to prolong the QTcI interval

Molecule: exenatide
Correlation between exposure and QTc interval (healthy subjects [7]; single dose): positive correlation
Prolongation of QTcP or QTcI (healthy subjects [7]; supratherapeutic concentrations, intravenous, healthy subjects): no prolongation

Molecule: liraglutide
PR interval prolongation (healthy subjects [7]): A PR interval prolongation has also been observed
Prolongation of the QTcI interval or QTc by other correction methods (healthy subjects [7]; healthy subjects): neither albiglutide administered once weekly nor liraglutide administered once daily have been observed to prolong the QTcI interval

Molecule: dulaglutide
QTc prolongation (healthy subjects [7]; administered once weekly): not associated with QTc prolongation
PR interval prolongation (healthy subjects [7]): A PR interval prolongation has also been observed

Molecule: COc1c(N2C[C@@H]3CCCN[C@@H]3C2)c(F)cc2c(=O)c(C(=O)O)cn(C3CC3)c12 [moxifloxacin]
Estimated treatment difference moxifloxacin vs. placebo, QTcI (healthy subjects [8]; 1 h after dosing): 10.0 ms
Estimated treatment difference moxifloxacin vs. placebo, QTcI (healthy subjects [8]; 2 h after dosing): 12.3 ms
Estimated treatment difference moxifloxacin vs. placebo, QTcI (healthy subjects [8]; 3 h after dosing (confirmatory endpoint)): 12.3 ms
Estimated treatment difference moxifloxacin vs. placebo, QTcI (healthy subjects [8]; 6 h after dosing (confirmatory endpoint)): 8.9 ms
